{"source": "paper PMC5474427", "about": "(EBioMedicine, 2016)", "key": {"Phospho-b-Catenin (S675)": {"test_system": "Phospho-b-Catenin (S675)", "format": "in vivo", "conditions": "A549 xenograft tumors, 2 h after final dose on day 20", "outline": "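Xenograft tumors were harvested 2 h after the last dose, flash frozen and lysed in buffer with protease and phosphatase inhibitors. Protein was measured by BCA. Lysates from individual mice in each group were pooled so each tumor contributed equal total protein. Western blots were imaged on an infrared imager. Pools were run once, with no statistical testing.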"}, "[1]": {"conditions": "Phase I, solid tumors; ref Dean et al., 2016; cited from earlier work"}, "palmitoyl-β-tubulin": {"test_system": "palmitoyl-β-tubulin", "assay": "Tubulin palmitoylation in NSCLC cell lines", "format": "cell-based", "conditions": "A549 cells, 20 μM for 18 h"}, "palmitoyl-α-tubulin": {"test_system": "palmitoyl-α-tubulin", "assay": "Tubulin palmitoylation in NSCLC cell lines", "format": "cell-based", "conditions": "A549 cells, 20 μM for 18 h"}, "[2]": {"test_system": "β-tubulin mRNA in 22Rv1 prostate tumor cells", "assay": "β-tubulin mRNA expression by RNA sequencing", "format": "cell-based", "conditions": "22Rv1 cells, 48 h, 1 μM TVB-3166"}, "[3]": {"test_system": "CALU6 non-small-cell lung tumor cells", "assay": "Soft agar colony formation", "format": "cell-based", "outline": "(§1)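 Cells were plated in 0.35% agarose in IMDM with 10% FBS, 1% non-essential amino acids and 1% L-glutamine, containing a dose–response matrix of FASN inhibitor and paclitaxel. This layer sat over a 0.6% bacto-agar base in the same medium. A compound-containing liquid feeder layer was changed weekly. After 3–4 weeks, colonies were stained with 0.005% crystal violet and wells imaged.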"}, "[4]": {"test_system": "22Rv1 prostate tumor cells", "assay": "Soft agar colony formation", "format": "cell-based", "outline": "as §1"}, "[5]": {"test_system": "CALU6 NSCLC adenocarcinoma cell line xenograft", "assay": "CALU6 NSCLC xenograft tumor growth", "format": "in vivo, mice", "conditions": "CALU-6; TVB-3166 60 mg/kg oral once daily; paclitaxel 10 mg/kg iv every 4 days", "outline": "(§2)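 Mice with NSCLC cell-line (CALU-6, A549) or patient-derived tumors were randomized by tumor size and dosed once mean tumor size reached 150–200 mm3; ≥10 mice/group. FASN inhibitor 60 mg/kg by oral gavage once daily; paclitaxel 10 mg/kg iv every 4 days or docetaxel 8 or 6 mg/kg iv every 7 days. In combinations, FASN inhibitor was given 2 h before taxane. TGI is % tumor growth from treatment start, drug vs vehicle groups.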"}, "MRC-5 lung fibroblasts": {"test_system": "MRC-5 lung fibroblasts", "format": "cell-based", "conditions": "MRC-5 fibroblasts"}, "xenograft tumor models": {"test_system": "xenograft tumor models", "assay": "Xenograft tumor models, summary statements across models", "format": "in vivo, mice", "conditions": "three NSCLC studies (CALU6, A549, CTG-0165_P + 6)", "outline": "as §2"}}}
{"smiles": "CC(=O)O[C@@]12CO[C@@H]1C[C@H](O)[C@@]1(C)C(=O)[C@H](O)C3=C(C)[C@@H](OC(=O)[C@H](O)[C@@H](NC(=O)OC(C)(C)C)c4ccccc4)C[C@@](O)([C@@H](OC(=O)c4ccccc4)[C@H]21)C3(C)C", "note": "[Docetaxel]", "values": [{"measurement": "inhibition of β-catenin S675 phosphorylation", "setting": "Phospho-b-Catenin (S675)", "value": 25, "unit": "%"}]}
{"smiles": "Cc1nnc(-c2cc(C(=O)N3CCC(c4ccc(C#N)cc4)CC3)c(C)cc2C2CCC2)[nH]1", "note": "[TVB-2640]", "values": [{"measurement": "oral bioavailability and pharmacokinetics", "setting": "[1]", "value": "excellent"}]}
{"smiles": "CCCCCCCCCCCCCCC(Br)C(=O)O", "note": "(stereo not drawn) [2-Bromo-Palmitate, 2-bromopalmitate]", "values": [{"measurement": "decrease of palmitoyl-β-tubulin level", "setting": "palmitoyl-β-tubulin", "value": 79, "unit": "%"}, {"measurement": "decrease of palmitoyl-α-tubulin level", "setting": "palmitoyl-α-tubulin", "value": 27, "unit": "%"}]}
{"smiles": "CC(=O)O[C@H]1C(=O)[C@@]2(C)[C@H]([C@H](OC(=O)c3ccccc3)[C@]3(O)C[C@H](OC(=O)[C@H](O)[C@@H](NC(=O)c4ccccc4)c4ccccc4)C(C)=C1C3(C)C)[C@]1(OC(C)=O)CO[C@@H]1C[C@@H]2O", "note": "[Paclitaxel]", "values": [{"measurement": "β-tubulin mRNA expression compared to DMSO", "setting": "[2]", "value": "no effect"}, {"measurement": "soft agar colony growth", "setting": "[3]; 3 nM paclitaxel", "value": "strong inhibition of colony growth"}, {"measurement": "soft agar colony growth", "setting": "[3]; paclitaxel 0.3 or 1.0 nM", "value": "did not affect colony size or number"}, {"measurement": "soft agar colony growth", "setting": "[4]; 3 nM paclitaxel", "value": "strong inhibition of colony growth"}, {"measurement": "soft agar colony growth", "setting": "[4]; paclitaxel 0.3 or 1.0 nM", "value": "did not affect colony size or number"}, {"measurement": "TGI vs. vehicle", "setting": "[5]", "value": 63, "unit": "%"}, {"measurement": "effect on microtubule organization in non-tumor cells", "setting": "MRC-5 lung fibroblasts", "value": "very little effect"}, {"measurement": "tumor growth inhibition, single agent", "setting": "xenograft tumor models", "value": "48–63%"}]}
